In ChEMBL document CHEMBL5329210, “Novel piperazine-1,2,3-triazole leads for the potential treatment of pancreatic cancer” (RSC Med Chem, 2023):

Columns and labels:
A-431 = assay: Inhibition of cell growth of human A-431 cells measured after 72 hrs by MTT assay; type: functional
Procedure, shortened: (§1)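 MTT read-out. Cancer lines were grown in DMEM with 10% FBS, glutamine and antibiotics. MCF10A was grown in DMEM:F12 with 5% horse serum, EGF, hydrocortisone, cholera toxin and insulin. Cells were plated in duplicate at 2500–4000/well, and drug was added 24 h later. After 72 h, absorbance was read at 540 nm. Single-point lines used 25 μM. GI50 is 50% growth inhibition versus untreated control. n = 3.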

BXPC-3 [1] = assay: Inhibition of cell growth of human BXPC-3 cells at 25 uM measured after 72 hrs by CCK8 assay relative to control; type: functional
Procedure, shortened: (§2)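 Single 25 μM exposure, read by CCK-8, n = 3, relative to control. Seeding was 3×10^3/well for MiaPaCa2, 7×10^3/well for BxPC3 (in RPMI-1640/10% FBS) and 1×10^4/well for HPDE (in KSFM with rEGF/BPE). After 24 h attachment, cells were exposed for 72 h. CCK-8 was then incubated for 1 h, and A450 minus A650 was compared with 0.5% DMSO.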

MIA PaCa-2 [2] = assay: Inhibition of cell growth of human MIA PaCa-2 cells at 25 uM measured after 72 hrs by CCK8 assay relative to control; type: functional; procedure, shortened: as §2
MCF7 [3] = assay: Inhibition of cell growth of human MCF7 cells measured after 72 hrs by MTT assay; type: functional; procedure, shortened: as §1
[4] = Inhibition of cell growth of human SJG2 cells measured after 72 hrs by MTT assay; type: functional; conditions: SJ-G2; procedure, shortened: as §1
U-87 MG = assay: Inhibition of cell growth of human U87 cells measured after 72 hrs by MTT assay; type: functional, U-87MG ATCC; procedure, shortened: as §1
[5] = Inhibition of cell growth of human HPDE cells at 25 uM measured after 72 hrs by CCK8 assay relative to control; type: toxicity, cell-based; procedure, shortened: as §2
DU-145 = assay: Inhibition of cell growth of human DU-145 cells measured after 72 hrs by MTT assay; type: functional; procedure, shortened: as §1
A2780 [6] = assay: Inhibition of cell growth of human A2780 cells measured after 72 hrs by MTT assay; type: functional; procedure, shortened: as §1
MIA PaCa-2 [7] = assay: Inhibition of cell growth of human MIA PaCa-2 cells measured after 72 hrs by MTT assay; type: functional; procedure, shortened: as §1
HT-29 [8] = assay: Inhibition of cell growth of human HT-29 cells measured after 72 hrs by MTT assay; type: functional; procedure, shortened: as §1
[9] = Inhibition of cell growth of human MCF-10A cells measured after 72 hrs by MTT assay; type: toxicity, cell-based; procedure, shortened: as §1
NCI-H460 = assay: Inhibition of cell growth of human NCI-H460 cells measured after 72 hrs by MTT assay; type: functional; procedure, shortened: as §1
BE(2)-C [10] = assay: Inhibition of cell growth of human BE2C cells measured after 72 hrs by MTT assay; type: functional; procedure, shortened: as §1
ASPC1 [11] = assay: Inhibition of cell growth of human ASPC1 cells measured after 72 hrs by CCK8 assay; type: functional
PANC-1 [12] = assay: Inhibition of cell growth of human PANC-1 cells measured after 72 hrs by CCK8 assay; type: functional
Capan-2 [13] = assay: Inhibition of cell growth of human Capan-2 cells measured after 72 hrs by CCK8 assay; type: functional
HPAC [14] = assay: Inhibition of cell growth of human HPAC cells measured after 72 hrs by CCK8 assay; type: functional
BXPC-3 [15] = assay: Inhibition of cell growth of human BXPC-3 cells measured after 72 hrs by CCK8 assay; type: functional
Procedure, shortened: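 CCK-8 viability in human pancreatic cancer lines. Compounds were added over 100–0.05 μM 24 h after seeding, alongside a 0.5% DMSO vehicle. After 72 h, CCK-8 was incubated for 1 h at 37 °C. A450 minus A650 was expressed as % of vehicle. IC50 was taken from the dose-response curve. Seeding was 3×10^3/well for MiaPaCa2 and 7×10^3/well for BxPC3 and CFPAC-1. n = 3.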

[16] = Inhibition of cell growth of human MCF-10A cells at 25 uM measured after 72 hrs by MTT assay relative to control; type: toxicity, cell-based; procedure, shortened: as §1
BE(2)-C [17] = assay: Inhibition of cell growth of human BE2C cells at 25 uM measured after 72 hrs by MTT assay relative to control; type: functional; procedure, shortened: as §1
PANC-1 [18] = assay: Inhibition of cell growth of human PANC-1 cells at 25 uM measured after 72 hrs by MTT assay relative to control; type: functional; procedure, shortened: as §1
Capan-2 [19] = assay: Inhibition of cell growth of human Capan-2 cells at 25 uM measured after 72 hrs by MTT assay relative to control; type: functional; procedure, shortened: as §1
MIA PaCa-2 [20] = assay: Inhibition of cell growth of human MIA PaCa-2 cells at 25 uM measured after 72 hrs by MTT assay relative to control; type: functional; procedure, shortened: as §1
HPAC [21] = assay: Inhibition of cell growth of human HPAC cells at 25 uM measured after 72 hrs by MTT assay relative to control; type: functional; procedure, shortened: as §1
MCF7 [22] = assay: Inhibition of cell growth of human MCF7 cells at 25 uM measured after 72 hrs by MTT assay relative to control; type: functional; procedure, shortened: as §1
A2780 [23] = assay: Inhibition of cell growth of human A2780 cells at 25 uM measured after 72 hrs by MTT assay relative to control; type: functional; procedure, shortened: as §1
HT-29 [24] = assay: Inhibition of cell growth of human HT-29 cells at 25 uM measured after 72 hrs by MTT assay relative to control; type: functional; procedure, shortened: as §1
ASPC1 [25] = assay: Inhibition of cell growth of human ASPC1 cells at 25 uM measured after 72 hrs by MTT assay relative to control; type: functional; procedure, shortened: as §1
BXPC-3 [26] = assay: Inhibition of cell growth of human BXPC-3 cells at 25 uM measured after 72 hrs by MTT assay relative to control; type: functional; procedure, shortened: as §1

Structure (SMILES) | GI50 (A-431) [µM] | inhibition at 25 µM (BXPC-3 [1]) [%] | inhibition at 25 µM (MIA PaCa-2 [2]) [%] | GI50 (MCF7 [3]) [µM] | GI50 [4] [µM] | GI50 (U-87 MG) [µM] | inhibition at 72 h, 25 µM [5] [%] | GI50 (DU-145) [µM] | GI50 (A2780 [6]) [µM] | GI50 (MIA PaCa-2 [7]) [µM] | GI50 (HT-29 [8]) [µM] | GI50 at 72 h [9] [µM] | GI50 (NCI-H460) [µM] | GI50 (BE(2)-C [10]) [µM] | inhibition at 72 h, 25 µM [16] [%] | inhibition at 25 µM (BE(2)-C [17]) [%] | inhibition at 25 µM (PANC-1 [18]) [%] | inhibition at 25 µM (Capan-2 [19]) [%] | inhibition at 25 µM (MIA PaCa-2 [20]) [%] | inhibition at 25 µM (HPAC [21]) [%] | also measured
COc1cccc(-c2cn(CCCN3CCN(S(=O)(=O)c4ccc([N+](=O)[O-])cc4)CC3)nn2)c1 | > 50 | 21.1 | < 10 | > 50 | > 50 | > 50 | 46.5 | > 50 | 27 | > 50 | 41 | > 50 | > 50 | > 50 |  |  |  |  |  |  | 
O=S(=O)(c1ccc(C(F)(F)F)cc1)N1CCN(CCCn2cc(-c3ccc(C(F)(F)F)cc3)nn2)CC1 |  |  |  |  |  |  |  |  |  |  |  |  |  |  |  |  |  |  |  |  | GI50 (ASPC1 [11]): 18 µM; GI50 (PANC-1 [12]): 16 µM; GI50 (Capan-2 [13]): 16 µM; GI50 (HPAC [14]): 15 µM; GI50 (BXPC-3 [15]): 14 µM
COc1cccc(-c2cn(CCCN3CCN(S(=O)(=O)c4ccc(C)cc4)CC3)nn2)c1 | > 50 | < 10 | < 10 | 33 | > 50 | > 50 | 45 | > 50 | 29 | > 50 | 22 | > 50 | > 50 | > 50 |  |  |  |  |  |  | 
O=S(=O)(c1cccc(C(F)(F)F)c1)N1CCN(CCCn2cc(-c3ccc(Br)cc3)nn2)CC1 |  |  |  |  |  |  |  |  |  |  |  |  |  |  | 74 | 40 | 41 | 39 | 35 | < 10 | inhibition at 25 µM (MCF7 [22]): 56%; inhibition at 25 µM (A2780 [23]): 72%; inhibition at 25 µM (HT-29 [24]): 46%; inhibition at 25 µM (ASPC1 [25]): 53%; inhibition at 25 µM (BXPC-3 [26]): 22%
COc1cccc(-c2cn(CCCN3CCN(S(=O)(=O)c4ccccc4)CC3)nn2)c1 | > 50 | < 10 | < 10 | 35 | 42 | > 50 | 15.8 | > 50 | 40 | > 50 | 28 | > 50 | > 50 | > 50 |  |  |  |  |  |  | 
Cc1ccc(-c2cn(CCCN3CCN(S(=O)(=O)c4cccc(C(F)(F)F)c4)CC3)nn2)cc1 |  |  |  |  |  |  |  |  |  |  |  |  |  |  | 79 | 60 | 57 | 54 | 48 | 40 | inhibition at 25 µM (MCF7 [22]): 86%; inhibition at 25 µM (A2780 [23]): 83%; inhibition at 25 µM (HT-29 [24]): 63%; inhibition at 25 µM (ASPC1 [25]): 60%; inhibition at 25 µM (BXPC-3 [26]): 32%
O=S(=O)(c1ccc(C(F)(F)F)cc1)N1CCN(CCCn2cc(-c3ccc(Br)cc3)nn2)CC1 |  |  |  |  |  |  |  |  |  |  |  |  |  |  |  |  |  |  |  |  | GI50 (ASPC1 [11]): 8.3 µM; GI50 (PANC-1 [12]): 6.8 µM; GI50 (Capan-2 [13]): 7.7 µM; GI50 (HPAC [14]): 9.6 µM; GI50 (BXPC-3 [15]): 8 µM
COc1cccc(-c2cn(CCCN3CCN(S(=O)(=O)c4ccc(Br)cc4)CC3)nn2)c1 | 40 | 10.7 | < 10 | 14 | 23 | > 50 | 32.6 | 25 | 20 | > 50 | 18 | 29 | 35 | 20 |  |  |  |  |  |  | 
Cc1ccc(-c2cn(CCCN3CCN(S(=O)(=O)c4ccccc4C(F)(F)F)CC3)nn2)cc1 |  |  |  |  |  |  |  |  |  |  |  |  |  |  | 61 | 35 | 48 | 42 | 38 | 41 | inhibition at 25 µM (MCF7 [22]): 79%; inhibition at 25 µM (A2780 [23]): 75%; inhibition at 25 µM (HT-29 [24]): 86%; inhibition at 25 µM (ASPC1 [25]): 57%; inhibition at 25 µM (BXPC-3 [26]): 11%
COc1ccc(S(=O)(=O)N2CCN(CCCn3cc(-c4cccc(OC)c4)nn3)CC2)cc1 | > 50 | < 10 | 20.3 | 38 | 32 | > 50 | 33.9 | > 50 | 27 | > 50 | 30 | > 50 | > 50 | > 50 |  |  |  |  |  |  | 
CCc1ccc(-c2cn(CCCN3CCN(S(=O)(=O)c4ccccc4C(F)(F)F)CC3)nn2)cc1 |  |  |  |  |  |  |  |  |  |  |  |  |  |  | 63 | 52 | 48 | 25 | 39 | 67 | inhibition at 25 µM (MCF7 [22]): 82%; inhibition at 25 µM (A2780 [23]): 75%; inhibition at 25 µM (HT-29 [24]): 79%; inhibition at 25 µM (ASPC1 [25]): 59%; inhibition at 25 µM (BXPC-3 [26]): 16%
O=S(=O)(c1cccc(C(F)(F)F)c1)N1CCN(CCCn2cc(-c3ccc(C(F)(F)F)cc3)nn2)CC1 |  |  |  |  |  |  |  |  |  |  |  |  |  |  | 59 | 61 | 60 | 67 | 58 | 74 | inhibition at 25 µM (MCF7 [22]): 86%; inhibition at 25 µM (A2780 [23]): 65%; inhibition at 25 µM (HT-29 [24]): 50%; inhibition at 25 µM (ASPC1 [25]): 50%; inhibition at 25 µM (BXPC-3 [26]): 55%
COc1cccc(-c2cn(CCCN3CCN(S(=O)(=O)c4ccc(C(F)(F)F)cc4)CC3)nn2)c1 | > 50 | < 10 | < 10 | 28 | > 50 | > 50 | 29 | > 50 | 21 | > 50 | 23 | 39 | > 50 | > 50 |  |  |  |  |  |  | 
